The source made the active and inactive calls. The calls are words filed in the database; no cut-off is given here.

Data set [1] relates to Human alphaherpesvirus 1. Put plainly: Antiviral activity against HSV1 infected in african green monkey Vero cells assessed as reduction of UL27 expression at 1 uM after up to 24 hrs by RT-PCR analysis. The class given is functional, organism-based. Put shortly:
(§1)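 Vero monolayer infected with HSV-1 (MOI = 1) with or without 1 µM compound. RNA extracted at 3, 6 and 12 hpi, reverse transcribed, and serially diluted cDNA used for real-time PCR of UL54, UL52 and UL27. Mean ± SD, n = 3; Student's t-test against untreated controls.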

Data set [2] relates to Human alphaherpesvirus 1. The data set can be described thus: Antiviral activity against HSV1 infected in african green monkey Vero cells assessed as log reduction of viral yield at 1 uM treated after 24 hrs post infection by plaque assay. The class given is functional. Put shortly: (§2)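 HSV-1 at MOI = 1 in Vero cells, compound at 1 µM in time-of-addition and time-of-removal schedules. Cultures harvested at 24 hpi; virus yield titrated by plaque assay.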

The subject of another data set is Coxsackievirus B3. Put plainly: Antiviral activity against Coxsackievirus B3 infected in african green monkey Vero cells assessed as inhibition of virus-induced cytopathic effect. The class given is functional, organism-based.
The nature of data set [3]: Therapeutic index, ratio of CC50 for african green monkey Vero cells to EC50 for HSV1. The format is cell-based. Particulars: read-out: TI. Put shortly:
(§3)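 TI calculated as CC50 (Vero, MTT) divided by EC50 (Vero, plaque reduction) for the respective HSV type.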

For data set [4], the system named is Human alphaherpesvirus 1. Put plainly: Antiviral activity against HSV1 infected in african green monkey Vero cells assessed as log reduction of viral yield at 1 uM treated after 6 hrs post infection by plaque assay. The class given is functional. Put shortly:
as §2

Data set [5] concerns Human alphaherpesvirus 1. Put plainly: Antiviral activity against HSV1 infected in african green monkey Vero cells assessed as inhibition DNA synthesis at 1 uM after 24 hrs by RT-PCR analysis. The format is functional, organism-based. In short, it runs like this:
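Vero monolayer infected with HSV-1 (MOI = 1) with or without 1 µM compound. DNA extracted at 24 hpi; UL52 quantified by real-time PCR. Mean ± SD, n = 3; Student's t-test against untreated controls.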

The test system of data set [6] is Human alphaherpesvirus 1. Put plainly: Antiviral activity against HSV1 infected in african green monkey Vero cells assessed as log reduction of viral yield at 1 uM after drug washout by plaque assay. The class given is functional. Put shortly: as §2
The subject of data set [7] is Human alphaherpesvirus 1. Put plainly: Antiviral activity against HSV1 infected in african green monkey Vero cells assessed as reduction of UL54 expression at 1 uM after up to 24 hrs by RT-PCR analysis. The class given is functional, organism-based. Put shortly:
as §1

The next data set has as its system Influenza A virus. Put plainly: Antiviral activity against Influenza A virus H1N1 infected in african green monkey Vero cells assessed as inhibition of virus-induced cytopathic effect. The format is functional, organism-based.
Data set [8] can be described thus: Cytotoxicity against african green monkey Vero cells by MTT assay. The format is cell-based. The following applies: chlorocebus sabaeus. Put shortly: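 Vero cells; MTT viability read-out. CC50 taken as concentration reducing cell viability by 50%. Mean ± SD of three independent experiments.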
The test system of data set [9] is Human alphaherpesvirus 2. Put plainly: Antiviral activity against HSV2 infected in african green monkey Vero cells assessed as inhibition of virus-induced cytopathic effect. The format is functional, organism-based.
Data set [10] concerns Human alphaherpesvirus 1. The data set can be described thus: Antiviral activity against HSV1 infected in african green monkey Vero cells assessed as log reduction of viral yield at 1 uM treated after 9 hrs post infection by plaque assay. The class given is functional. Put shortly:
as §2

The test system of data set [11] is Human alphaherpesvirus 1. Put plainly: Antiviral activity against HSV1 infected in african green monkey Vero cells assessed as inhibition of viral replication by plaque reduction assay. The following applies: Human alphaherpesvirus 1, Vero. The class given is functional, organism-based. Put shortly: (§4)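 Vero cells; plaque reduction assay at concentrations found non-cytotoxic by MTT. EC50 is the concentration inhibiting 50% of HSV replication. Mean ± SD of three independent experiments.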

The test system of data set [12] is Human alphaherpesvirus 1. Put plainly: Antiviral activity against HSV1 infected in african green monkey Vero cells assessed as reduction of UL52 expression at 1 uM after up to 24 hrs by RT-PCR analysis. The class given is functional, organism-based. Put shortly: as §1
For data set [13], the system named is Human alphaherpesvirus 1. The data set can be described thus: Antiviral activity against HSV1 infected in african green monkey Vero cells assessed as inhibition of virus-induced cytopathic effect. The class given is functional, organism-based.
In a further data set the test system is Human orthopneumovirus. Put plainly: Antiviral activity against Human respiratory syncytial virus infected in african green monkey Vero cells assessed as inhibition of virus-induced cytopathic effect. The format is functional, organism-based.
Data set [14] can be described thus: Therapeutic index, ratio of CC50 for african green monkey Vero cells to EC50 for HSV2. The class given is cell-based. Particulars: read-out: TI. In short, it runs like this:
as §3

Data set [15] relates to Human alphaherpesvirus 2. Put plainly: Antiviral activity against HSV2 infected in african green monkey Vero cells assessed as inhibition of viral replication by plaque reduction assay. The class given is functional, organism-based. Particulars: Human alphaherpesvirus 2, Vero. In short, it runs like this: as §4

As for `CC(=O)OC1CCC(Nc2cc(-n3nc(C)c4c3CC(C)(C)CC4=O)ccc2C(N)=O)CC1` (stereo unspecified), the result with Human alphaherpesvirus 1 [1] and in the data set with Human alphaherpesvirus 1 [12] was Active. In addition, the PFU/ml in the data set on Human alphaherpesvirus 1 [2] was 7.09; in the data set with Human alphaherpesvirus 1 [4], 7.13; in the data set on Human alphaherpesvirus 1 [6] it was 6.14; in the data set with Human alphaherpesvirus 1 [10] it was 6.67. Also, the inhibition result in the data set with Coxsackievirus B3, in the data set with Influenza A virus and with Human orthopneumovirus was “inactive” throughout. Further, the results for the selectivity ratio in data set [3] and in data set [14] were 84.5 and 59.2, respectively. Also, the inhibition entry with Human alphaherpesvirus 1 [5], in the data set on Human alphaherpesvirus 2 [9] and in the data set on Human alphaherpesvirus 1 [13] was “Active” throughout. The outcome in the data set with Human alphaherpesvirus 1 [7] was inactive. For the same compound, half-maximal cytotoxicity in data set [8] (CC50) was put at 35500 nM. Also, the EC50 in the data set on Human alphaherpesvirus 1 [11] came out at 420 nM; in the data set on Human alphaherpesvirus 2 [15] it was 600 nM.

In the case of `Nc1nc2c(ncn2COCCO)c(=O)[nH]1` [ACYCLOVIR], the outcome with Human alphaherpesvirus 1 [1] and with Human alphaherpesvirus 1 [12] was Active. In addition, the results for the selectivity ratio in data set [3] and in data set [14] were greater than 172 and greater than 116, respectively. For the same compound, the result with Human alphaherpesvirus 1 [7] was inactive. Besides, the CC50 in data set [8] is greater than 200000 nM. Further, the EC50 in the data set on Human alphaherpesvirus 1 [11] turned out to be 1160 nM; in the data set with Human alphaherpesvirus 2 [15], 1720 nM.
